Measured values as given in ChEMBL document CHEMBL1123337, “Synthesis and antiinflammatory/analgesic activities of 11H-dibenzo[b, e,][1,4]dioxepinacetic acids” (J Med Chem, 1986).

What was measured:
Type in all cases: functional
Mus musculus [1] = test: Analgesic activity determined by its ability to inhibit phenylbenzoquinone (PBQ, ip) induced abdominal writhing at dose of 30 mg/kg; details: Abdomen
How it was run: (§1)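 Male CD mice, 18–22 g, groups of 10, fasted overnight. Dosed orally in 1% methylcellulose 60 min before ip phenylbenzoquinone (2 mg/kg, 0.02% aqueous). Writhes (abdominal contractions, lordosis, hindlimb extension) counted over 10 min, starting 5 min after PBQ. Group means and standard errors taken; percent inhibition calculated against vehicle controls.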

Mus musculus [2] = test: Analgesic activity determined by its ability to inhibit phenylbenzoquinone (PBQ, ip) induced abdominal writhing at dose of 10 mg/kg; details: Abdomen; how it was run: as §1
Rattus norvegicus [3] = test: Antiinflammatory activity was evaluated by the inhibition of rat carrageenan foot edema (CFE) assay at the dose of 1 mg/kg
How it was run: (§2)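 Rats, six per dose. Oral dosing 1 h before carrageenan injection, as a suspension in 0.25% (w/v) agar in water, 3.0 mL per animal. Hindpaw volume read by mercury displacement just after injection and 3 h later. Percent inhibition of mean swelling relative to vehicle controls; unpaired Student's t test.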

Rattus norvegicus [4] = test: Antiinflammatory activity was evaluated by the inhibition of rat carrageenan foot edema (CFE) assay at the dose of 10 mg/kg; how it was run: as §2
Rattus norvegicus [5] = test: Antiinflammatory activity was evaluated by the inhibition of rat carrageenan foot edema (CFE) assay at the dose of 3 mg/kg; how it was run: as §2
Rattus norvegicus [6] = test: Gastric haemorrhage at the dose of 10 mg/kg expressed as the number of rats with lesions per 6 number of rats (lesions per animal=4.2)
How it was run: (§3)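 Male Sprague-Dawley rats, 120–200 g, six per group, weight-sorted and fasted overnight. Given orally as a suspension in 0.5% methocal. Killed by CO2 4 h later. Stomachs everted and washed, and mucosal lesions counted visually under 3× magnification. Scored as rats with lesions per total, with lesions per animal.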

Rattus norvegicus [7] = test: Gastric haemorrhage at the dose of 30 mg/kg expressed as the number of rats with lesions per 6 number of rats; how it was run: as §3
Mus musculus [8] = test: Analgesic activity determined by its ability to inhibit phenylbenzoquinone (PBQ, ip) induced abdominal writhing at dose of 3 mg/kg; details: Abdomen; how it was run: as §1
Rattus norvegicus [9] = test: Gastric haemorrhage at the dose of 10 mg/kg expressed as the number of rats with lesions per 6 number of rats; how it was run: as §3
Rattus norvegicus [10] = test: Gastric haemorrhage at the dose of 30 mg/kg expressed as the number of rats with lesions per 6 number of rats (lesions per animal=1.7); how it was run: as §3
Rattus norvegicus [11] = test: Compound was evaluated for the effective dose required for the inhibition of rat carrageenan foot edema (CFE) assay

Question: With `CC(C(=O)O)c1ccc2c(c1)Oc1ccccc1CO2` (stereo not drawn) as the compound, how does the inhibition in vivo at 30 mg/kg (Mus musculus [1]) read?
Answer: 91%

Question: And the inhibition in vivo at 10 mg/kg (Mus musculus [2])?
Answer: 70%

Question: What about the inhibition in vivo at 1 mg/kg (Rattus norvegicus [3]) of the same compound?
Answer: 21%

Question: What about the inhibition in vivo at 10 mg/kg (Rattus norvegicus [4]) of the same compound?
Answer: 42%

Question: What about the inhibition in vivo at 3 mg/kg (Rattus norvegicus [5]) of the same compound?
Answer: 27%

Question: And the “No. of rats with lesions” value (Rattus norvegicus [6])?
Answer: 5

Question: And the “No. of rats with lesions” value (Rattus norvegicus [7])?
Answer: 6

Question: And the inhibition in vivo at 3 mg/kg (Mus musculus [8])?
Answer: 38%

Question: Which results are given for `COC(=O)C(C)c1ccc2c(c1)Oc1ccccc1CO2` (stereo not drawn)?
Answer: inhibition in vivo at 1 mg/kg (Rattus norvegicus [3]): 23%; inhibition in vivo at 10 mg/kg (Rattus norvegicus [4]): 56%; inhibition in vivo at 3 mg/kg (Rattus norvegicus [5]): 32%; No. of rats with lesions (Rattus norvegicus [9]): 0; No. of rats with lesions (Rattus norvegicus [10]): 5

Question: For `O=C(O)Cc1ccc2c(c1)Oc1cc(Cl)ccc1CO2`, which inhibition in vivo at 30 mg/kg (Mus musculus [1]) is on record?
Answer: 26%

Question: What about the inhibition in vivo at 1 mg/kg (Rattus norvegicus [3]) of the same compound?
Answer: 11%

Question: And the inhibition in vivo at 10 mg/kg (Rattus norvegicus [4])?
Answer: 5%

Question: What about the inhibition in vivo at 3 mg/kg (Rattus norvegicus [5]) of the same compound?
Answer: 19%

Question: For `CC(=O)Nc1ccc2c(c1)COc1ccc(CC(=O)O)cc1O2`, which inhibition in vivo at 30 mg/kg (Mus musculus [1]) is on record?
Answer: -55%

Question: And the inhibition in vivo at 1 mg/kg (Rattus norvegicus [3])?
Answer: 35%

Question: And the inhibition in vivo at 10 mg/kg (Rattus norvegicus [4])?
Answer: 23%

Question: And the inhibition in vivo at 3 mg/kg (Rattus norvegicus [5])?
Answer: 16%

Question: Which inhibition in vivo at 30 mg/kg (Mus musculus [1]) does the source give for `O=C(O)Cc1ccc2c(c1)Oc1ccccc1CO2` here?
Answer: 26%

Question: What about the inhibition in vivo at 1 mg/kg (Rattus norvegicus [3]) of the same compound?
Answer: 24%

Question: What about the inhibition in vivo at 10 mg/kg (Rattus norvegicus [4]) of the same compound?
Answer: 40%

Question: And the inhibition in vivo at 3 mg/kg (Rattus norvegicus [5])?
Answer: 10%

Question: `CC(CO)c1ccc2c(c1)Oc1ccccc1CO2` (stereo not drawn) was tested. Which inhibition in vivo at 1 mg/kg (Rattus norvegicus [3]) did it give?
Answer: 9%

Question: And the inhibition in vivo at 10 mg/kg (Rattus norvegicus [4])?
Answer: 45%

Question: What about the inhibition in vivo at 3 mg/kg (Rattus norvegicus [5]) of the same compound?
Answer: 19%

Question: For `O=C(O)Cc1ccc2c(c1)COc1ccccc1O2`, which inhibition in vivo at 30 mg/kg (Mus musculus [1]) is on record?
Answer: 37%

Question: And the inhibition in vivo at 1 mg/kg (Rattus norvegicus [3])?
Answer: 12%

Question: What about the inhibition in vivo at 10 mg/kg (Rattus norvegicus [4]) of the same compound?
Answer: 16%

Question: And the inhibition in vivo at 3 mg/kg (Rattus norvegicus [5])?
Answer: 9%

Question: For `O=C(O)Cc1ccc2c(c1)Oc1ccccc1OC2`, which inhibition in vivo at 10 mg/kg (Rattus norvegicus [4]) is on record?
Answer: 5%

Question: What about the inhibition in vivo at 3 mg/kg (Rattus norvegicus [5]) of the same compound?
Answer: 6%

Question: For `O=C(O)Cc1ccc2c(c1)OCc1ccccc1O2`, which inhibition in vivo at 1 mg/kg (Rattus norvegicus [3]) is on record?
Answer: 28%

Question: And the inhibition in vivo at 10 mg/kg (Rattus norvegicus [4])?
Answer: 49%

Question: What about the inhibition in vivo at 3 mg/kg (Rattus norvegicus [5]) of the same compound?
Answer: 53%

Question: Which results are given for `CC(C(=O)O)c1ccc2c(c1)OCc1ccccc1O2` (stereo not drawn)?
Answer: inhibition in vivo at 30 mg/kg (Mus musculus [1]): 70%; inhibition in vivo at 1 mg/kg (Rattus norvegicus [3]): 43%; inhibition in vivo at 10 mg/kg (Rattus norvegicus [4]): 43%; inhibition in vivo at 3 mg/kg (Rattus norvegicus [5]): 45%

Question: For `CC(=O)NCCOC(=O)C(C)c1ccc2c(c1)Oc1ccccc1CO2` (stereo not drawn), which inhibition in vivo at 1 mg/kg (Rattus norvegicus [3]) is on record?
Answer: 7%

Question: What about the inhibition in vivo at 10 mg/kg (Rattus norvegicus [4]) of the same compound?
Answer: 28%

Question: What about the inhibition in vivo at 3 mg/kg (Rattus norvegicus [5]) of the same compound?
Answer: 15%

Question: With `CCC(=O)OC(C)OC(=O)C(C)c1ccc2c(c1)Oc1ccccc1CO2` (stereo not drawn) as the compound, how does the inhibition in vivo at 1 mg/kg (Rattus norvegicus [3]) read?
Answer: 6%

Question: And the inhibition in vivo at 10 mg/kg (Rattus norvegicus [4])?
Answer: 12%

Question: And the inhibition in vivo at 3 mg/kg (Rattus norvegicus [5])?
Answer: 15%

Question: `O=C(O)Cc1ccc2c(c1)Oc1ccc(Cl)cc1CO2` was tested. Which inhibition in vivo at 30 mg/kg (Mus musculus [1]) did it give?
Answer: 82%

Question: What about the inhibition in vivo at 1 mg/kg (Rattus norvegicus [3]) of the same compound?
Answer: 21%

Question: And the inhibition in vivo at 10 mg/kg (Rattus norvegicus [4])?
Answer: 28%

Question: And the inhibition in vivo at 3 mg/kg (Rattus norvegicus [5])?
Answer: 23%

Question: How did the inhibition in vivo at 1 mg/kg (Rattus norvegicus [3]) turn out when `COc1ccc2c(c1)c(CC(=O)O)c(C)n2C(=O)c1ccc(Cl)cc1` [INDOMETHACIN] was run?
Answer: 33%

Question: And the inhibition in vivo at 10 mg/kg (Rattus norvegicus [4])?
Answer: 67%

Question: What about the inhibition in vivo at 3 mg/kg (Rattus norvegicus [5]) of the same compound?
Answer: 56%

Question: Which ED50 (Rattus norvegicus [11]) does the source give for `O=C(O)Cc1ccc2c(c1)OCc1ccccc1C2=O` [OXEPINAC] here?
Answer: 3.7 mg/kg

Question: For `Cc1cc(CC(=O)O)n(C)c1C(=O)c1ccc(Cl)cc1` [ZOMEPIRAC], which inhibition in vivo at 30 mg/kg (Mus musculus [1]) is on record?
Answer: 91%

Question: And the inhibition in vivo at 1 mg/kg (Rattus norvegicus [3])?
Answer: 61%

Question: And the inhibition in vivo at 3 mg/kg (Rattus norvegicus [5])?
Answer: 82%
